Measured values taken from PubChem BioAssay AID624163 (Southern Research Specialized Biocontainment Screening …, 2012).
Active and inactive are the calls of the source.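 The calls were made as follows: active = inhibition of 30% or more at any tested concentration; inactive = the rest.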

biological target: Aminopeptidase N (Plasmodium falciparum (isolate 3D7)) (UniProt O96935); experiment: PFM1AAP inhibitors, dose response, biochemical, QFRET, fluorogenic H-Leu-NHMec substrate, set 3 (AID 624163); conditions: purified rPFM1AAP, H-Leu-NHMec fluorogenic substrate cleavage
Outline: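 Material: purified recombinant Plasmodium falciparum M1 alanyl aminopeptidase (rPfM1AAP). Amount: enzyme 5 µg/mL. Reagent: fluorogenic substrate H-Leu-NHMec at 0.1 mM final. Compound dosing: ten twofold doses, 0.2–100 µM. Incubation: 90 min reaction, room temperature. Measured by: fluorescence of released NHMec, excitation 370 nm, emission 460 nm.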

Chain of Aminopeptidase N (Plasmodium falciparum (isolate 3D7)) (O96935 whole entry, looked up): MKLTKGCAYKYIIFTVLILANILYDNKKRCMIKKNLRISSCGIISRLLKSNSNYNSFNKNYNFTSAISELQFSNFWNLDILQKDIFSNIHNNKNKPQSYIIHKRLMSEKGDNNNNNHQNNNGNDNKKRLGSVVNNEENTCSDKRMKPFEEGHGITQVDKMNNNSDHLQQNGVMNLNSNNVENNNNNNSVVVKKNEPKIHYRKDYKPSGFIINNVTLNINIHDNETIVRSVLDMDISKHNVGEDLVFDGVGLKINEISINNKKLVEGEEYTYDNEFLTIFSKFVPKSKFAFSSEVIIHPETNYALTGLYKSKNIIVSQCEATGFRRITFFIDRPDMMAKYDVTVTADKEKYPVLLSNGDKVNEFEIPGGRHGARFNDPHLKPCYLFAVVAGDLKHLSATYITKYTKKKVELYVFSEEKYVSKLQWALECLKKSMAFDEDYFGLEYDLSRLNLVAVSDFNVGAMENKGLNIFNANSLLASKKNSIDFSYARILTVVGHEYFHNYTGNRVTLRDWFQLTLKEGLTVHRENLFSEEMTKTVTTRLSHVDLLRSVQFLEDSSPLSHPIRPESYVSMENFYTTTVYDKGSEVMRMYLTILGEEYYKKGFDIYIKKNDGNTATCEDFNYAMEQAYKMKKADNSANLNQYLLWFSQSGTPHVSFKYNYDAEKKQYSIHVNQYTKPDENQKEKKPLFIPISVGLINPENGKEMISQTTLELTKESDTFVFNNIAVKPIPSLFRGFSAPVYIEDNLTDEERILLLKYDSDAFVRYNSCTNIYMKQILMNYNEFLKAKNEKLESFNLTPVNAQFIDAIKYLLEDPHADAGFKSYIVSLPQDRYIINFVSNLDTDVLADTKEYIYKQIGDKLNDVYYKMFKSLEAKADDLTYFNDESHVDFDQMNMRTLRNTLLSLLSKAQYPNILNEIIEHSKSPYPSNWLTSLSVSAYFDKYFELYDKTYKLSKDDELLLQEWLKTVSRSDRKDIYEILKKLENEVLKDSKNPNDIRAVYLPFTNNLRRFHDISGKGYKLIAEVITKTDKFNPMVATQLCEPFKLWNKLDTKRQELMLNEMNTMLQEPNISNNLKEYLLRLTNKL

IC50 [µM] | SMILES
6.48 | O=C(NCc1ccc(F)cc1)C1CCN(S(=O)(=O)c2ccc(Cl)s2)CC1
3.98 | O=C(NCc1cccc(F)c1)C1CCN(S(=O)(=O)c2ccc(Cl)s2)CC1
69.2 | O=C(NCc1ccc(F)cc1)C1CCN(S(=O)(=O)c2sccc2Br)CC1
12.7 | O=C(NCc1ccccc1F)C1CCN(S(=O)(=O)c2ccc(Br)cc2)CC1
7.44 | O=C(NCc1ccc2c(c1)OCO2)C1CCN(S(=O)(=O)c2ccc(Br)cc2)CC1
3.97 | O=C(NCc1ccccc1F)C1CCN(S(=O)(=O)c2ccc(Cl)s2)CC1
34.3 | O=C(NCc1ccc2c(c1)OCO2)C1CCN(S(=O)(=O)c2sccc2Br)CC1
11.2 | O=C(NCc1cccc(F)c1)C1CCN(S(=O)(=O)c2ccc(Br)cc2)CC1
1.22 | O=C(NCc1ccc2c(c1)OCO2)C1CCN(S(=O)(=O)c2ccc(Br)s2)CC1
3.95 | O=C(NCc1ccc(F)cc1)C1CCN(S(=O)(=O)c2ccc(Br)s2)CC1
2.83 | O=C(NCc1ccc2c(c1)OCO2)C1CCN(S(=O)(=O)c2ccc(Cl)s2)CC1
33.7 | O=C(NCc1ccccc1F)C1CCN(S(=O)(=O)c2sccc2Br)CC1
2.53 | O=C(NCc1ccccc1F)C1CCN(S(=O)(=O)c2ccc(Br)s2)CC1
28 | O=C(NCc1ccc(F)cc1)C1CCN(S(=O)(=O)c2ccc(Br)cc2)CC1
29.8 | O=C(NCc1cccc(F)c1)C1CCN(S(=O)(=O)c2sccc2Br)CC1
2.18 | O=C(NCc1cccc(F)c1)C1CCN(S(=O)(=O)c2ccc(Br)s2)CC1

same assay, conditions: purified rPFM1AAP, H-Leu-NHMec fluorogenic substrate cleavage; at 100 µM (top of the series)

inhibition | SMILES
inactive | O=C(NCc1ccc2c(c1)OCO2)C1CCN(S(=O)(=O)c2cc(Br)c(Br)s2)CC1
inactive | O=C(NCCc1ccc2c(c1)OCO2)C1CCN(S(=O)(=O)c2ccc(Br)s2)CC1
inactive | O=C(Nc1ccc2c(c1)OCO2)C1CCN(S(=O)(=O)c2ccc(Br)s2)CC1
inactive | O=C(NCCc1ccc2c(c1)OCO2)C1CCN(S(=O)(=O)c2ccc(Br)cc2)CC1
inactive | O=C(Nc1ccc2c(c1)OCO2)C1CCN(S(=O)(=O)c2ccc(Cl)s2)CC1
inactive | O=C(Nc1ccc2c(c1)OCO2)C1CCN(S(=O)(=O)c2sccc2Br)CC1
inactive | O=C(NCc1ccccc1F)C1CCN(S(=O)(=O)c2cc(Br)c(Br)s2)CC1
inactive | O=C(Nc1ccc2c(c1)OCO2)C1CCN(S(=O)(=O)c2cc(Br)c(Br)s2)CC1
inactive | O=C(NCCc1ccc2c(c1)OCO2)C1CCN(S(=O)(=O)c2ccc(Cl)s2)CC1
inactive | O=C(NCc1cccc(F)c1)C1CCN(S(=O)(=O)c2cc(Br)c(Br)s2)CC1
inactive | O=C(NCCc1ccc2c(c1)OCO2)C1CCN(S(=O)(=O)c2cc(Br)c(Br)s2)CC1
inactive | O=C(Nc1ccc2c(c1)OCO2)C1CCN(S(=O)(=O)c2ccc(Br)cc2)CC1
inactive | O=C(NCc1ccc(F)cc1)C1CCN(S(=O)(=O)c2cc(Br)c(Br)s2)CC1
inactive | O=C(NCCc1ccc2c(c1)OCO2)C1CCN(S(=O)(=O)c2sccc2Br)CC1
